2 compounds from ChEMBL document CHEMBL1781874, “Cytotoxic triterpenoids from the stems of Microtropis japonica” (J Nat Prod, 2009) can be followed below.

Test [1] deals with Histone deacetylase 3 (Homo sapiens) (UniProt O15379). In words: Inhibition of HDAC3 in human HL60 cells at 5 to 20 ug/ml after 24 hrs by Western blotting analysis. Type of test: cell-based. The note with it: HL-60. The procedure, abridged: (§1)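 Cells lysed for 30 min in RIPA buffer (PBS, 1% NP-40, 0.5% deoxycholate, 0.1% SDS, 1 mM orthovanadate, 100 μg/mL PMSF, 30 μg/mL aprotinin), then spun at 20000g for 30 min. Supernatant protein quantified by Bio-Rad assay. Equal protein run on 7.5, 10 or 12% SDS-PAGE, transferred to PVDF, blocked 1 h in 5% nonfat milk in TBST.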
Chain of Histone deacetylase 3 (Homo sapiens) (O15379 whole entry): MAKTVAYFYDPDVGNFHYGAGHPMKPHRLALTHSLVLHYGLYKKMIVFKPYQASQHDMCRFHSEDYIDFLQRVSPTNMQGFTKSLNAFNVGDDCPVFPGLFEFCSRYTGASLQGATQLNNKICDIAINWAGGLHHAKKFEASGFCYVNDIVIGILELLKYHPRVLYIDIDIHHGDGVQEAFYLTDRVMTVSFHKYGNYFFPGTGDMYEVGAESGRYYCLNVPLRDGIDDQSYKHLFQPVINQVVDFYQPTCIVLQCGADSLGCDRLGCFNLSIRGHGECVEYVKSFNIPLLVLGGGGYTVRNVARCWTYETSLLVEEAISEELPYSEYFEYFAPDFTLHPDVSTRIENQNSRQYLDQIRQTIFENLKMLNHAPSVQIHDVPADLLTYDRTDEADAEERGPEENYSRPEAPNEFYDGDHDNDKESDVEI
On the technique in general: A western blot detects proteins with antibodies after separation by electrophoresis.

Test [2] deals with Histone deacetylase 1 (Homo sapiens) (UniProt Q13547). In words: Inhibition of HDAC1 in human HL60 cells at 5 to 20 ug/ml after 24 hrs by Western blotting analysis. The class given is cell-based. The note with it: HL-60. The procedure, abridged:
as §1

Test [3] deals with HL-60. The test is described as follows: Induction of apoptosis in human HL60 cells assessed as PARP cleavage by Western blotting analysis. Type of test: functional, cell-based. In a few lines: as §1
Test [4] deals with HL-60. The test is described as follows: Induction of apoptosis in human HL60 cells assessed as increase in Bax expression by Western blotting analysis. Type of test: functional, cell-based. In a few lines:
as §1

The subject of a further test is Ca9-22. The test is described as follows: Cytotoxicity against human Ca9-22 cells after 24 hrs by MTT assay. Type of test: functional, cell-based. The note with it: Ca9-22, 24 h. In a few lines: (§2)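 MTT viability read-out on human cancer cell lines (Ca9-22 gingival, HL60 leukemia, HepG2 hepatoma), run to a previously published protocol.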
A general note: Tetrazolium dyes change colour on reduction, which living cells bring about.

Test [5] deals with HL-60. The test is described as follows: Cytotoxicity against human HL60 cells after 24 hrs by MTT assay. Type of test: functional, cell-based. The note with it: HL-60, 24 h. The procedure, abridged: as §2
Test [6] addresses T1, Protein deacetylase HDAC6 (Homo sapiens) (UniProt Q9UBN7).
T1 sequence (whole entry): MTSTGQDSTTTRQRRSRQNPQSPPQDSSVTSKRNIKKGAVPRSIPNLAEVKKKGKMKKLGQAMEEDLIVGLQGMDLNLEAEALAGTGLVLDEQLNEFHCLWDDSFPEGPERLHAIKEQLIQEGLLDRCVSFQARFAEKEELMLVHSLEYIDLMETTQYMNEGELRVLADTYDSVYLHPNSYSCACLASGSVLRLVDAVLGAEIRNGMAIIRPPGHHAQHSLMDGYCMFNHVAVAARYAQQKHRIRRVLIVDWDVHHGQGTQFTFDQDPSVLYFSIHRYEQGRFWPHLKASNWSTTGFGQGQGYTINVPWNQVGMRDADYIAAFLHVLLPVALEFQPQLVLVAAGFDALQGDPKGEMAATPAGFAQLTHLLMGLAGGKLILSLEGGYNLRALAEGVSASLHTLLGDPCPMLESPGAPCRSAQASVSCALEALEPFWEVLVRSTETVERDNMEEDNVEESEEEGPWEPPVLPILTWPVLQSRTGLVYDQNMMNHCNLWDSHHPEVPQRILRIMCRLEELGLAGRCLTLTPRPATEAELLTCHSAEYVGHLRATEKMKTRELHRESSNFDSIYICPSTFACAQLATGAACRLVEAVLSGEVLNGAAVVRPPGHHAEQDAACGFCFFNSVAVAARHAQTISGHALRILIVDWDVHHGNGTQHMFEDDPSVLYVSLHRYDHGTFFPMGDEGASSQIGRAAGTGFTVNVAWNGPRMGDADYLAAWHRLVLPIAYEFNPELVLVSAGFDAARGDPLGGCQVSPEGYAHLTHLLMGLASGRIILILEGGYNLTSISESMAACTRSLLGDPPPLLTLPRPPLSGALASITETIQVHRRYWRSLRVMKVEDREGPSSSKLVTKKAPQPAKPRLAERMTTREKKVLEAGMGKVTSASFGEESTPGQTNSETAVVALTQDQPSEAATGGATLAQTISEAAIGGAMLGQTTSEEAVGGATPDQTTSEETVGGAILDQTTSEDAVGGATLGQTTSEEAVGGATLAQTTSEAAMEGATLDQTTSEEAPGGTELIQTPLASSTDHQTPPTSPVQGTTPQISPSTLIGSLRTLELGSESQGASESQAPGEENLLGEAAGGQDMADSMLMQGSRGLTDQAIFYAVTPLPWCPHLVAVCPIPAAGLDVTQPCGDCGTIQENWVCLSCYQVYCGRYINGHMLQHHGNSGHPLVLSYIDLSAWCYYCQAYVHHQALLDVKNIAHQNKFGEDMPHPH
The test is described as follows: Inhibition of HDAC6 in human HL60 cells at 5 to 20 ug/ml after 24 hrs by Western blotting analysis. The class given is cell-based. The settings on record: HL-60. The procedure, abridged: as §1

In test [7] the target is Histone deacetylase 4 (Homo sapiens) (UniProt P56524). In words: Inhibition of HDAC4 in human HL60 cells at 5 to 20 ug/ml after 24 hrs by Western blotting analysis. The note with it: HL-60. The class given is cell-based. In a few lines: as §1
Chain of Histone deacetylase 4 (Homo sapiens) (P56524 whole entry): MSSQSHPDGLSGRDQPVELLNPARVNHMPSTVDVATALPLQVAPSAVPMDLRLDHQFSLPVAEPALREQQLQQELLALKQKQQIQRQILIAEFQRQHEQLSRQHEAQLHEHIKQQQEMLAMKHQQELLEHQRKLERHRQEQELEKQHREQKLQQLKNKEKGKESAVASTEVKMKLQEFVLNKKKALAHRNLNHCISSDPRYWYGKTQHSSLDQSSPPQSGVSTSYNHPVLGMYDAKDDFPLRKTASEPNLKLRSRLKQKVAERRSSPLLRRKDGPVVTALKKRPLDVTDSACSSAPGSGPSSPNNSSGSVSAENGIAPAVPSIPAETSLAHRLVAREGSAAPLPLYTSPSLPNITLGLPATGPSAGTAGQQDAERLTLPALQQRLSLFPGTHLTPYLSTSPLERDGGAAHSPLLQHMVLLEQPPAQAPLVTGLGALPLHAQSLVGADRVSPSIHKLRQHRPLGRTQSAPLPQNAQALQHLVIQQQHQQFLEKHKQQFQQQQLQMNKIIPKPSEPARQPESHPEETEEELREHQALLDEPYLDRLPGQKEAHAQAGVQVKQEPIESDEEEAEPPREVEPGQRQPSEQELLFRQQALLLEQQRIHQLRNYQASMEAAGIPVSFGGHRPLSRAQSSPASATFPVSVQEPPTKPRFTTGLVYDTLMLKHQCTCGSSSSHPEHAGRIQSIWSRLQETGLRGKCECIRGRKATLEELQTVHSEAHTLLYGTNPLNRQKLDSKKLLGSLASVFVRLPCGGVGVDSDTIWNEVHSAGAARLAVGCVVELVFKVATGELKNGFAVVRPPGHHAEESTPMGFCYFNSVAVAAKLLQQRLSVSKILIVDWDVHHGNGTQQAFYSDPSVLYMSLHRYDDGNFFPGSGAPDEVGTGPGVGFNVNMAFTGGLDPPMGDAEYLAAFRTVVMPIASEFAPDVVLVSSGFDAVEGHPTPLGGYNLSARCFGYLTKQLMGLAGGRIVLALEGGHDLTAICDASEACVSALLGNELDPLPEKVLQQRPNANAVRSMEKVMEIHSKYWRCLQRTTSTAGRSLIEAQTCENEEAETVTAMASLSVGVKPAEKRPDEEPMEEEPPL
Test [8] deals with Histone deacetylase 5 (Homo sapiens) (UniProt Q9UQL6). The test is described as follows: Inhibition of HDAC5 in human HL60 cells at 5 to 20 ug/ml after 24 hrs by Western blotting analysis. The class given is cell-based. The note with it: HL-60. In a few lines:
as §1

Test [9] relates to HL-60. In words: Effect on Bcl2 expression in human HL60 cells by Western blotting analysis. The class given is functional, cell-based. The procedure, abridged:
as §1

The target of test [10] is Histone deacetylase (Homo sapiens) (UniProt Q13547+O15379+Q9UBN7+Q92769+Q9UQL6+Q8WUI4+Q9BY41+Q96DB2+P56524+Q9UKV0+Q969S8). The note with it: HL-60, at 20 µg/mL.
A further test has as its system HepG2. The test is described as follows: Cytotoxicity against human HepG2 cells after 24 hrs by MTT assay. The class given is functional, cell-based. The note with it: HepG2, 24 h. In a few lines:
as §2

Structures are written as SMILES. ≈ marks a conversion by molar mass, not a printed value. Calls of active or inactive are those of the source. The rule behind the calls is not given here.

Chain of Histone deacetylase 5 (Homo sapiens) (Q9UQL6 whole entry): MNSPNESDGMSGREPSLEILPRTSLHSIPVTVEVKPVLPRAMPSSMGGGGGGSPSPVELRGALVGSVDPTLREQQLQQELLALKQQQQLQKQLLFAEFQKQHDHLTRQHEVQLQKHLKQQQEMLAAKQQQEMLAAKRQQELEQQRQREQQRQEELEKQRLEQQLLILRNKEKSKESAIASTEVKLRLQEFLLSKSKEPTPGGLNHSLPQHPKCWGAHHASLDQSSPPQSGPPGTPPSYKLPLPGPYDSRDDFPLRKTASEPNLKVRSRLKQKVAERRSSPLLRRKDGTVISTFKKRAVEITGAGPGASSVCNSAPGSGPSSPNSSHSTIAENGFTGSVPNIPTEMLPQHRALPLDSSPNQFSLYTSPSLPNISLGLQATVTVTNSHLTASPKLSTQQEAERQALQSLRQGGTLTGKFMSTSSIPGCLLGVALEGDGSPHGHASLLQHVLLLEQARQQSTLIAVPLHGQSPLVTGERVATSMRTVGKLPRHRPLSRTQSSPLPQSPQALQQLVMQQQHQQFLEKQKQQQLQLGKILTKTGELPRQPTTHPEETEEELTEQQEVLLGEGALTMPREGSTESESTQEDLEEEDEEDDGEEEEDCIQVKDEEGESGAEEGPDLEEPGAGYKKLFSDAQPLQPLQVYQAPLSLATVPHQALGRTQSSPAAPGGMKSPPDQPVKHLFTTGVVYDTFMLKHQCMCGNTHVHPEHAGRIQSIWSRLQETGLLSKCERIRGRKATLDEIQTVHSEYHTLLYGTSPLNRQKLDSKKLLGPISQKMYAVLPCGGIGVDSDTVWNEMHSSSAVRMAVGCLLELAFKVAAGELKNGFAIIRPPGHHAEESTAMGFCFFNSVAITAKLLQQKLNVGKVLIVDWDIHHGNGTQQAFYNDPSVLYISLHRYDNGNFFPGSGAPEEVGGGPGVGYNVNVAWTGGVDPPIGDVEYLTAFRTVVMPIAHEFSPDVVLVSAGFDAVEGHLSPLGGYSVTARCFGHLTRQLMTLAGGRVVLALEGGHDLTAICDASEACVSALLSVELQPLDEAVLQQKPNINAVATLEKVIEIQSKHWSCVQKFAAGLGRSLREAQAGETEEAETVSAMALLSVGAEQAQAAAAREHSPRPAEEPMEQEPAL
Chain of Histone deacetylase 1 (Homo sapiens) (Q13547 whole entry): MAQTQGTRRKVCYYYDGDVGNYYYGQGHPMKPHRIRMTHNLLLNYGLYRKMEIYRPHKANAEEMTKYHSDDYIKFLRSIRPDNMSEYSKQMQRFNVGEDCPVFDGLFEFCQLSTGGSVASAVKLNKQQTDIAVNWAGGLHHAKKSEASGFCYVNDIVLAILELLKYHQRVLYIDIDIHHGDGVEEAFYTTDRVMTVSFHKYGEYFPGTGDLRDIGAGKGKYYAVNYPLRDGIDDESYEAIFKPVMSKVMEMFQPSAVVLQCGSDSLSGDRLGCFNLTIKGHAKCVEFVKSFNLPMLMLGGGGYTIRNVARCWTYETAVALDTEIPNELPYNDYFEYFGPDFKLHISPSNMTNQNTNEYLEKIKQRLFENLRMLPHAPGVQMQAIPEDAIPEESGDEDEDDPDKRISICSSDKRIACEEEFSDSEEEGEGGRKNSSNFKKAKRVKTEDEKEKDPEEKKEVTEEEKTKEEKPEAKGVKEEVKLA

Consider `C[C@H]1[C@H](C)CC[C@]2(C(=O)O)CC[C@]3(C)C(=CC[C@@H]4[C@@]5(C)CC[C@H](O)C(C)(C)[C@@H]5CC[C@]43C)[C@H]12` [URSOLIC ACID], for which the inhibition entry in [1], in test [2], in test [6], in [7], in [8] and in [10] was “Active” in each case. The outcome in the test with HL-60 [3] and in the test with HL-60 [4] was Active. Also, the half-maximal inhibitory concentration (IC50) (as a rule, the midpoint of a concentration-inhibition curve) in the test on Ca9-22 was 5.9 µg/mL (≈ 12.9 µM); in the test on HL-60 [5] it was 8.7 µg/mL (≈ 19 µM). Further, the outcome with HL-60 [9] was inactive.

`CO[C@@H]1C(O)=C2[C@@H]3[C@@H](C)[C@H](C)CC[C@]3(C)CC[C@@]2(C)[C@]2(C)CC[C@@H]3[C@](C)(CCC(=O)[C@@]3(C)CO)[C@@H]12`: the figures for the IC50 in the test with HL-60 [5] and in the test on HepG2 were 5.1 µg/mL (≈ 10.5 µM) and 7.7 µg/mL (≈ 15.8 µM), respectively.
